# Experimental data of several laboratories.
# Protocols differ between the studies behind these lines.
# ERBB2: Receptor tyrosine-protein kinase erbB-2 (ERBB2, Homo sapiens, UniProt P04626)
# SLC18A2: Synaptic vesicular amine transporter (SLC18A2, Homo sapiens, UniProt Q05940)
# LATS1: Serine/threonine-protein kinase LATS1 (LATS1, Homo sapiens, UniProt O95835)
# CA1: Carbonic anhydrase 1 (CA1, Homo sapiens, UniProt P00915)
# gag-pol reverse transcriptase: Gag-Pol polyprotein, reverse transcriptase (gag-pol, Human immunodeficiency virus 1, UniProt P03366)
# UGT1A4: UDP-glucuronosyltransferase 1A4 (UGT1A4, Homo sapiens, UniProt P22310)
# CA2: Carbonic anhydrase 2 (CA2, Homo sapiens, UniProt P00918)
# ACKR3: Atypical chemokine receptor 3 (ACKR3, Homo sapiens, UniProt P25106)
# CYP2C19: Cytochrome P450 2C19 (CYP2C19, Homo sapiens, UniProt P33261)
# HTR3A: 5-hydroxytryptamine receptor 3A (HTR3A, Homo sapiens, UniProt P46098)
Compound,target,assay,system,setting,IC50 [µM]
[H]/N=C(/N)c1ccc(NCc2nc3cc(C(=O)N(CCC(=O)O)c4ccccn4)ccc3n2C)cc1,"Plasminogen (PLG, Homo sapiens, UniProt P00747)","enzyme activity, inhibitor, absorbance",,,1.7
COc1c(Cl)cccc1Nc1c(-c2ccncc2OC[C@@H]2COCCO2)[nH]c2c1C(=O)NCC2,ERBB2,"enzyme activity, inhibitor, TR-FRET",,,< 0.0005
CNCCC(Oc1ccc(C(F)(F)F)cc1)c1ccccc1 (stereo not drawn),SLC18A2,"transporter uptake, inhibitor",,,2.75
Clc1ccc(C2(c3ccc(-c4cn[nH]c4)cc3)CCNCC2)cc1,LATS1,"target engagement in cells, BRET",,,8.87
CC(C)Nc1cccnc1N1CCN(C(=O)c2cc3cc(NS(C)(=O)=O)ccc3[nH]2)CC1,SLC18A2,"transporter uptake, inhibitor",,,4.04
CCOC(=O)N1CCC(=C2c3ccc(Cl)cc3CCc3cccnc32)CC1,CA1,"enzyme activity, inhibitor, absorbance",,pH 7.4,11.9
COc1cc2c(cc1OC)[C@H]1C[C@@H](OC(=O)[C@@H](N)C(C)C)[C@H](CC(C)C)CN1CC2,SLC18A2,"transporter uptake, inhibitor, radiometric",,cell membranes,0.53
CC[C@H]1OC(=O)[C@H](C)[C@@H](O[C@H]2C[C@@](C)(OC)[C@@H](O)[C@H](C)O2)[C@H](C)[C@@H](O[C@@H]2O[C@H](C)C[C@H](N(C)C)[C@H]2O)[C@](C)(O)C[C@@H](C)CN(C)[C@H](C)[C@@H](O)[C@]1(C)O,CA1,"enzyme activity, inhibitor, absorbance",,pH 7.4,15
Cc1cc2c(cc1C)N[C@H](c1ccccc1)[C@@H](O)C(=O)N2,ERBB2,"enzyme activity, inhibitor, ELISA",,,0.023
CCOC(=O)c1c(NC)c2c([nH]c1=O)CCC2,gag-pol reverse transcriptase,"enzyme activity, inhibitor",,,> 100
C=C(C)[C@@H]1CC[C@]2(C(=O)O)CC[C@]3(C)[C@H](CC[C@@H]4[C@@]5(C)CC[C@H](O)C(C)(C)[C@@H]5CC[C@]43C)[C@@H]12,UGT1A4,"enzyme activity, inhibitor","human, liver microsomes",,4.21
Cn1cnc([N+](=O)[O-])c1Sc1ncnc2nc[nH]c12,CA1,"enzyme activity, inhibitor, absorbance",,pH 7.4,18.4
Cc1cc(-c2ccnc3[nH]cc(F)c23)cc(F)c1[C@@]1(O)[C@H](C)CN(C2COC2)C[C@@H]1C,LATS1,"enzyme activity, inhibitor, radiometric",,,0.0059
Nc1ccc(S(=O)(=O)c2ccc(N)cc2)cc1,CA2,"enzyme activity, inhibitor, absorbance",,pH 7.4,15
CC(C)(C)NC(=O)C1CCN(Cc2cccc(/N=N/c3ccc(C(F)(F)F)cc3)c2)CC1,ACKR3,"ligand displacement, BRET",,,> 10
OC1(c2ccc(-c3ccnc4[nH]cc(F)c34)cc2)CCNCC1,LATS1,"enzyme activity, inhibitor, radiometric",,,0.0029
CN(C)C(=O)c1cc2cnc(Nc3ccc(-c4ccc5c(=O)cc(N6CCOCC6)oc5c4)cc3)nc2n1C1CCCC1,CYP2C19,"enzyme activity, inhibitor, fluorescence",,pH 8,0.023
CCOC(=O)c1c(NC(CC)CO)c2c([nH]c1=O)CCC2 (stereo not drawn),gag-pol reverse transcriptase,"enzyme activity, inhibitor",,,> 100
CC(C)(C)NC(=O)C1CCN(Cc2cccc(NC(=O)c3ccc(F)cc3)c2)CC1,ACKR3,"ligand displacement, BRET",,,0.0631
CC(=O)N1C[C@@H](C)[C@](O)(c2c(C)cc(-c3ccnc4[nH]cc(F)c34)cc2F)[C@@H](C)C1,LATS1,"enzyme activity, inhibitor, radiometric",,,0.0067
CC(C)=CCC/C(C)=C/CC/C(C)=C/Cc1c(O)cc(C)c(C(=O)O)c1O,"Sodium channel protein type 2 subunit alpha (SCN2A, Homo sapiens, UniProt Q99250)","ion current, inhibitor, patch clamp",,,1.61
CCCCCCNc1c2c([nH]c(=O)c1C(=O)OCC)CCC2,gag-pol reverse transcriptase,"enzyme activity, inhibitor",,,> 100
O=C1CCc2ccc(OCCCCN3CCN(c4cccc(Cl)c4Cl)CC3)cc2N1,SLC18A2,"transporter uptake, inhibitor, radiometric",,cell membranes,0.036
CCOC(=O)c1c(NCCCO)c2c([nH]c1=O)CCC2,gag-pol reverse transcriptase,"enzyme activity, inhibitor",,,> 100
C[C@@H]1CNC[C@H](C)[C@@]1(O)c1ccc(-c2ccnc3[nH]cc(F)c23)cc1,LATS1,"enzyme activity, inhibitor, radiometric",,,0.011
CN1CCN(CCCN2c3ccccc3Sc3ccc(Cl)cc32)CC1,SLC18A2,"transporter uptake, inhibitor",,,3.72
OC1(c2ccc(-c3ccnc4[nH]cc(F)c34)cc2)CCNC1 (stereo not drawn),LATS1,"enzyme activity, inhibitor, radiometric",,,0.011
CCCCNc1c2c([nH]c(=O)c1C(=O)OCC)CCC2,gag-pol reverse transcriptase,"enzyme activity, inhibitor",,,> 100
CCc1nn(CCCN2CCN(c3cccc(Cl)c3)CC2)c(=O)n1CCOc1ccccc1,SLC18A2,"transporter uptake, inhibitor",,,0.667
CN1CCC(CNc2ccc3ncc(-c4cccc(OC(F)(F)F)c4)n3n2)CC1,HTR3A,ion current,,,3.48
CNC(=O)c1ccccc1Sc1ccc2c(/C=C/c3ccccn3)n[nH]c2c1,SLC18A2,"transporter uptake, inhibitor",,,8.2
CCCNc1c2c([nH]c(=O)c1C(=O)OCC)CCC2,gag-pol reverse transcriptase,"enzyme activity, inhibitor",,,76.4
O=c1[nH]c(=O)n([C@H]2C[C@H](O)[C@@H](CO)O2)cc1/C=C/Br,CA1,"enzyme activity, inhibitor, absorbance",,pH 7.4,12.4
C[C@@H]1CC[C@@]2(OC1)O[C@H]1C[C@H]3[C@@H]4CC[C@H]5C[C@@H](O)CC[C@]5(C)[C@H]4CC(=O)[C@]3(C)[C@H]1[C@@H]2C,UGT1A4,"enzyme activity, inhibitor","human, liver microsomes",,2.23
CC(C)(C(=O)O)c1ccc(C(O)CCCN2CCC(C(O)(c3ccccc3)c3ccccc3)CC2)cc1 (stereo not drawn),CA2,"enzyme activity, inhibitor, absorbance",,pH 7.4,28.4
C=CCn1c(=O)c2cnc(Nc3ccc(N4CCN(C)CC4)cc3)nc2n1-c1ccc2c(n1)[C@@](O)(CC)CC2,CYP2C19,"enzyme activity, inhibitor",,,10
NC(=O)c1nnn(Cc2cc(Cl)c(C(=O)c3ccc(Cl)cc3)c(Cl)c2)c1N,HTR3A,ion current,,,4.35
COc1cc(C)c(/C=C/C(C)=C/C=C/C(C)=C/C(=O)O)c(C)c1C,CA1,"enzyme activity, inhibitor, absorbance",,pH 7.4,11.3
OC1CCN(c2ccc(/C=N/NC(=S)Nc3ccc(Cl)cc3)cc2)CC1,CA2,"enzyme activity, inhibitor, absorbance",,,0.378
C=CCCCNc1c2c([nH]c(=O)c1C(=O)OCC)CCC2,gag-pol reverse transcriptase,"enzyme activity, inhibitor",,,> 100
OC1(c2ccc(-c3ccnc4[nH]cc(F)c34)cc2)CCCNCC1 (stereo not drawn),LATS1,"target engagement in cells, BRET",,,7.09
COc1cc2c(N)nc(N3CCN(C(=O)OCC(C)(C)O)CC3)nc2c(OC)c1OC,SLC18A2,"transporter uptake, inhibitor",,,0.022
CCOCCn1c(C2CCN(CCc3ccc(C(C)(C)C(=O)O)cc3)CC2)nc2ccccc21,CA2,"enzyme activity, inhibitor, absorbance",,pH 7.4,13.4
CCOC(=O)c1c(N(CC)CC)c2c([nH]c1=O)CCC2,gag-pol reverse transcriptase,"enzyme activity, inhibitor",,,> 100
Cc1cc(-c2ccnc3[nH]cc(F)c23)cc(F)c1[C@@]1(O)[C@H](C)CN(C(=O)CN)C[C@@H]1C,LATS1,"enzyme activity, inhibitor, radiometric",,,0.0018
